Laboratory results taken from ChEMBL document CHEMBL3091449, “Synthesis and antimicrobial profile of N-substituted imidazolium oximes and their monoquaternary salts against multidrug resistant bacteria” (2013).
In brackets after ≈: the same amount, converted by molar mass.

What was measured:
Type in all cases: functional
Candida albicans = assay: Antifungal activity against Candida albicans ATCC 10231 assessed as diameter of zone of inhibition at 10 ug/disc after 48 hrs by disc diffusion method; settings: ATCC 10231, 48 h, read-out: DIZ
Outline: (§1)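 The positive control was amphotericin B 10 µg discs on Sabouraud dextrose agar spread with 100 µL of a 10^4 cfu/mL fungal suspension. Plates were kept at 30 °C for 48 h (yeast) or 72 h (molds). Inhibition zone was measured including the 6 mm disc, in triplicate, mean ± SE.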

Aspergillus fumigatus = assay: Antifungal activity against Aspergillus fumigatus FNSST 3833 assessed as diameter of zone of inhibition at 10 ug/disc after 72 hrs by disc diffusion method; settings: FNSST 3833, 72 h, read-out: DIZ; outline: as §1
Talaromyces funiculosus = assay: Antifungal activity against Penicillium funiculosum FNSST 3724 assessed as diameter of zone of inhibition at 10 ug/disc after 72 hrs by disc diffusion method; settings: FNSST 3724, 72 h, read-out: DIZ; outline: as §1
Acinetobacter baumannii = assay: Antibacterial activity against SIM-1 expressing Acinetobacter baumannii isolate 170 after 18 to 24 hrs by two-fold broth microdilution assay
Outline: (§2)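 CLSI two-fold broth microdilution. Compounds dissolved in DMSO, 10 mg/mL stock, serially diluted to 400–0.09 µg/mL in Mueller Hinton broth. Wells inoculated with 10^6 CFU/mL bacteria and incubated 18–24 h at 37 °C. 0.2 mg/mL INT added for 30 min. MIC taken as the lowest concentration with no visible growth or pink colour. Triplicate.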

Escherichia coli [1] = assay: Antibacterial activity against […] expressing Escherichia coli isolate 235 after 18 to 24 hrs by two-fold broth microdilution assay; outline: as §2
Pseudomonas aeruginosa [2] = assay: Antibacterial activity against Pseudomonas aeruginosa FNSST 982 after 18 to 24 hrs by two-fold broth microdilution assay
Outline: (§3)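 CLSI two-fold broth microdilution was used. Compounds were dissolved in DMSO, brought to 10 mg/mL in medium, then serially diluted in Mueller Hinton broth over 400–0.09 µg/mL. Overnight MHB cultures were diluted to 10^6 CFU/mL, and 10 µL was added per well. Plates were incubated 18–24 h at 37 °C, then 0.2 mg/mL INT was added for 30 min at 37 °C. MIC was the lowest concentration with no visible growth or pink colour, triplicate.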

Aeromonas hydrophila [3] = assay: Antibacterial activity against Aeromonas hydrophila FNSST 014 assessed as diameter of zone of inhibition at 30 ug/disc after 24 hrs by disc diffusion method; settings: FNSST 014, 24 h, read-out: DIZ
Outline: (§4)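 Ampicillin 30 µg discs were the positive control on Mueller Hinton agar. The agar was spread with 100 µL of a 10^6 cfu/mL overnight TSB culture grown at 37 °C. Plates were incubated 24 h at 37 °C, and zone diameter was read including the 6 mm disc, in triplicate, mean ± SE.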

Enterobacter cloacae [4] = assay: Antibacterial activity against TEM-1/CTX-M-15 expressing Enterobacter cloacae isolate 62 after 18 to 24 hrs by two-fold broth microdilution assay
Enterococcus faecalis [5] = assay: Antibacterial activity against Enterococcus faecalis ATCC 29212 after 18 to 24 hrs by two-fold broth microdilution assay; outline: as §3
Enterobacter cloacae [6] = assay: Antibacterial activity against TEM-1/SHV-12 expressing Enterobacter cloacae isolate 306 after 18 to 24 hrs by two-fold broth microdilution assay
Aeromonas hydrophila [7] = assay: Antibacterial activity against Aeromonas hydrophila FNSST 014 after 18 to 24 hrs by two-fold broth microdilution assay; outline: as §3
Klebsiella pneumoniae [8] = assay: Antibacterial activity against TEM-1/SHV-12 expressing Klebsiella pneumoniae isolate 303 after 18 to 24 hrs by two-fold broth microdilution assay; outline: as §3
Escherichia coli [9] = assay: Antibacterial activity against TEM-1/SHV-12 expressing Escherichia coli isolate 237 after 18 to 24 hrs by two-fold broth microdilution assay; outline: as §2
Clostridium perfringens [10] = assay: Antibacterial activity against Clostridium perfringens FNSST 4999 after 18 to 24 hrs by two-fold broth microdilution assay; outline: as §2
Kluyvera intermedia = assay: Antibacterial activity against TEM-1/SHV-12/[…] expressing Enterobacter intermedius isolate 243 after 18 to 24 hrs by two-fold broth microdilution assay; outline: as §3
Klebsiella pneumoniae [11] = assay: Antibacterial activity against Klebsiella pneumoniae FNSST 011 after 18 to 24 hrs by two-fold broth microdilution assay; outline: as §3
Staphylococcus aureus [12] = assay: Antibacterial activity against Staphylococcus aureus ATCC 25923 assessed as diameter of zone of inhibition at 30 ug/disc after 24 hrs by disc diffusion method; settings: ATCC 25923, 24 h, read-out: DIZ; outline: as §4
Bacillus cereus [13] = assay: Antibacterial activity against Bacillus cereus ATCC 11778 assessed as diameter of zone of inhibition at 30 ug/disc after 24 hrs by disc diffusion method; settings: ATCC 11778, 24 h, read-out: DIZ; outline: as §4
Clostridium perfringens [14] = assay: Antibacterial activity against Clostridium perfringens FNSST 4999 assessed as diameter of zone of inhibition at 30 ug/disc after 24 hrs by disc diffusion method; settings: FNSST 4999, 24 h, read-out: DIZ
Outline: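 Ampicillin 30 µg disc run as positive control in CLSI disc diffusion. 100 µL of 10^6 cfu/mL bacteria spread on Mueller Hinton agar, incubated 24 h at 37 °C. Zone diameter measured in mm including the disc, triplicate, mean ± SE.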

Escherichia coli [15] = assay: Antibacterial activity against Escherichia coli FNSST 982 after 18 to 24 hrs by two-fold broth microdilution assay; outline: as §3
Staphylococcus aureus [16] = assay: Antibacterial activity against Staphylococcus aureus ATCC 25923 after 18 to 24 hrs by two-fold broth microdilution assay; outline: as §3
Escherichia coli [17] = assay: Antibacterial activity against Escherichia coli FNSST 982 assessed as diameter of zone of inhibition at 30 ug/disc after 24 hrs by disc diffusion method; settings: FNSST 982, 24 h, read-out: DIZ; outline: as §4
Bacillus cereus [18] = assay: Antibacterial activity against Bacillus cereus ATCC 11778 after 18 to 24 hrs by two-fold broth microdilution assay; outline: as §3
Pseudomonas aeruginosa [19] = assay: Antibacterial activity against GIM-1 expressing Pseudomonas aeruginosa isolate 197 after 18 to 24 hrs by two-fold broth microdilution assay; outline: as §3
Aeromonas caviae [20] = assay: Antibacterial activity against […] expressing Aeromonas caviae isolate 258 after 18 to 24 hrs by two-fold broth microdilution assay; outline: as §3
Klebsiella pneumoniae [21] = assay: Antibacterial activity against Klebsiella pneumoniae FNSST 011 assessed as diameter of zone of inhibition at 30 ug/disc after 24 hrs by disc diffusion method; settings: FNSST 011, 24 h, read-out: DIZ; outline: as §4
Aeromonas hydrophila [22] = assay: Antibacterial activity against TEM-1/SHV-12 expressing Aeromonas hydrophila isolate 268 after 18 to 24 hrs by two-fold broth microdilution assay; outline: as §3
Aeromonas caviae [23] = assay: Antibacterial activity against TEM-1/CTX-M-15 expressing Aeromonas caviae isolate 260 after 18 to 24 hrs by two-fold broth microdilution assay; outline: as §3
[24] = test system: Stenotrophomonas maltophilia; assay: Antibacterial activity against […] expressing Stenotrophomonas maltophilia isolate 125 after 18 to 24 hrs by two-fold broth microdilution assay; outline: as §3
Enterobacter cloacae [25] = assay: Antibacterial activity against CTX-15 expressing Enterobacter cloacae isolate 51 after 18 to 24 hrs by two-fold broth microdilution assay
Escherichia coli [26] = assay: Antibacterial activity against […] expressing Escherichia coli isolate 4024 after 18 to 24 hrs by two-fold broth microdilution assay; outline: as §2
Enterococcus faecalis [27] = assay: Antibacterial activity against Enterococcus faecalis ATCC 29212 assessed as diameter of zone of inhibition at 30 ug/disc after 24 hrs by disc diffusion method; settings: ATCC 29212, 24 h, read-out: DIZ; outline: as §4
Pseudomonas aeruginosa [28] = assay: Antibacterial activity against Pseudomonas aeruginosa FNSST 982 assessed as diameter of zone of inhibition at 30 ug/disc after 24 hrs by disc diffusion method; settings: FNSST 982, 24 h, read-out: DIZ; outline: as §4

C[C@@H]1[C@H](O)[C@@H](C)/C=C/C=C/C=C/C=C/C=C/C=C/C=C/[C@H](O[C@@H]2O[C@H](C)[C@@H](O)[C@H](N)[C@@H]2O)C[C@@H]2O[C@](O)(C[C@@H](O)C[C@@H](O)[C@H](O)CC[C@@H](O)C[C@@H](O)CC(=O)O[C@H]1C)C[C@H](O)[C@H]2C(=O)O [AMPHOTERICIN B]
zone of inhibition at 10 µg/disc (Candida albicans): 21.6 mm | zone of inhibition at 10 µg/disc (Aspergillus fumigatus): 19.2 mm | zone of inhibition at 10 µg/disc (Talaromyces funiculosus): 18.3 mm

CO/N=C(\C(=O)N[C@@H]1C(=O)N2C(C(=O)O)=C(COC(C)=O)CS[C@H]12)c1csc(N)n1 [CEFOTAXIME]
MIC (Acinetobacter baumannii): > 256 µg/mL | MIC (Escherichia coli [1]): > 256 µg/mL | MIC (Pseudomonas aeruginosa [2]): 16 µg/mL (≈ 35.1 µM) | zone of inhibition at 30 µg/disc (Aeromonas hydrophila [3]): 14.7 mm | MIC (Enterobacter cloacae [4]): > 256 µg/mL | MIC (Enterococcus faecalis [5]): 0.5 µg/mL (≈ 1.1 µM) | MIC (Enterobacter cloacae [6]): > 128 µg/mL | MIC (Aeromonas hydrophila [7]): 8 µg/mL (≈ 17.6 µM) | MIC (Klebsiella pneumoniae [8]): 64 µg/mL (≈ 141 µM) | MIC (Escherichia coli [9]): > 256 µg/mL | MIC (Clostridium perfringens [10]): 0.1 µg/mL (≈ 0.22 µM) | MIC (Kluyvera intermedia): 8 µg/mL (≈ 17.6 µM) | MIC (Klebsiella pneumoniae [11]): 0.5 µg/mL (≈ 1.1 µM) | zone of inhibition at 30 µg/disc (Staphylococcus aureus [12]): 21.7 mm | zone of inhibition at 30 µg/disc (Bacillus cereus [13]): 26.8 mm | zone of inhibition at 30 µg/disc (Clostridium perfringens [14]): 28.5 mm | MIC (Escherichia coli [15]): 0.5 µg/mL (≈ 1.1 µM) | MIC (Staphylococcus aureus [16]): 0.5 µg/mL (≈ 1.1 µM) | zone of inhibition at 30 µg/disc (Escherichia coli [17]): 22.8 mm | MIC (Bacillus cereus [18]): 0.25 µg/mL (≈ 0.549 µM) | MIC (Pseudomonas aeruginosa [19]): 256 µg/mL (≈ 562 µM) | MIC (Aeromonas caviae [20]): 258 µg/mL (≈ 566 µM) | zone of inhibition at 30 µg/disc (Klebsiella pneumoniae [21]): 21.4 mm | MIC (Aeromonas hydrophila [22]): 256 µg/mL (≈ 562 µM) | MIC (Aeromonas caviae [23]): 256 µg/mL (≈ 562 µM) | MIC [24]: 32 µg/mL (≈ 70.3 µM) | MIC (Enterobacter cloacae [25]): 32 µg/mL (≈ 70.3 µM) | MIC (Escherichia coli [26]): 256 µg/mL (≈ 562 µM) | zone of inhibition at 30 µg/disc (Enterococcus faecalis [27]): 23.5 mm | zone of inhibition at 30 µg/disc (Pseudomonas aeruginosa [28]): 10.4 mm
